The list is not random: actives were taken first. Their share in the collection is about 3.3%.
SENP1 inh: human SENP1 catalytic domain inhibitors, primary screen, biochemical, FRET, uHTS; recombinant SENP1 catalytic domain, CyPet-SUMO1-YPet FRET cleavage; inhibition, % at 10 µM; actives 0.21% (n = 360,000);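 active = inhibition at least 30% at 10 µM, raw YFP signal under a set limit, fluorescence ratio 0.5 to 1.5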
Target sequence (Q9P0U3 419-644 limits assumed): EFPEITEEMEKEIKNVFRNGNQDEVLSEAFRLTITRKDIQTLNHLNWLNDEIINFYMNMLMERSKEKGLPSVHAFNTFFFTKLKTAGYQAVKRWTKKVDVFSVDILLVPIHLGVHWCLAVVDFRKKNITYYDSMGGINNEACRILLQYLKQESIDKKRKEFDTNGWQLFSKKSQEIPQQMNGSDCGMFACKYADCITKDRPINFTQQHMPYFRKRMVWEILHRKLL
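Controls: no-enzyme wells low, DMSO-plus-enzyme wells high control. Test system: human recombinant His6-tagged SENP1 catalytic domain enzyme. Reagent: SFCypet-SUMO1-SFYpet FRET protein substrate, 25 nM final. Doses: one dose per compound, 10 µM, 0.5% DMSO. Detection: FRET, CFP and YFP emission. Timing: 50 min reaction at room temperature.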
SENP8 block-1: SENP8 protease inhibitors, primary screen, biochemical, luminescence; Sentrin-specific protease 8 (Homo sapiens), Q96LD8; purified SENP8, Z-RLRGG-aminoluciferin cleavage; inhibition, % at 10 µM; actives 1.2% (n = 330,000); in the data active = inhibition above about 50%
SENP8 block-2: human SENP8 protease inhibitors, primary screen, biochemical, fluorescence, Nedd8 protein substrate, uHTS. Sentrin-specific protease 8 (Homo sapiens), Q96LD8. recombinant SENP8. AID 602440, 2012. inhibition, % at 20 µM. actives 0.64% (n = 360,000); in the data active = inhibition mostly above about 40%, no sharp cut-off; inactive = mostly below about 27%
SENP7 block: SENP7 protease inhibitors, primary screen, biochemical, luminescence, uHTS. recombinant SENP7, Z-RLRGG-aminoluciferin luminescence, 40 min. actives 1.5% (n = 330,000). Sentrin-specific protease 7 (Homo sapiens), Q9BQF6. AID 434973, 2010. inhibition, % at 5 µM;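 active = inhibition above about 50% at the single test dose, limit read from the data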
Target sequence (Q9BQF6 706-1050 limits assumed): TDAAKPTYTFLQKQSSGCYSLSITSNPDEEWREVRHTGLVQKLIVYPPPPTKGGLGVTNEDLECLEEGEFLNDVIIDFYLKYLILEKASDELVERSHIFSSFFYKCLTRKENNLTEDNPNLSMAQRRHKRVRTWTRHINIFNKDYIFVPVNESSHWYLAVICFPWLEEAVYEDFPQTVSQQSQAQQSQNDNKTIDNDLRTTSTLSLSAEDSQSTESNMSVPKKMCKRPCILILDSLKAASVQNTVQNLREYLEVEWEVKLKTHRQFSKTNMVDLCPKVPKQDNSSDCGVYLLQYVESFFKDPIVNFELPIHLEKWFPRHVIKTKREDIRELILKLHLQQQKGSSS
CendR NRP1 mod: modulators of CendR peptide binding to NRP-1, primary screen, biochemical, fluorescence polarization, uHTS; actives 0.85% (n = 360,000); Neuropilin-1 (Homo sapiens), O14786; FAM-RPARPAR peptide binding to NRP-1; inhibition, % at 25 µM;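 active = inhibition or corrected inhibition above about 18%, plus a signal ratio from 0.5 to 1.5, limit read from the data, passing the limit was not always enough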
SENP6 block: SENP6 protease inhibitors, primary screen, biochemical, luminescence, uHTS; Sentrin-specific protease 6 (Homo sapiens), Q9GZR1; Recombinant SENP6 catalytic domain, aminoluciferin luminescence; inhibition, % at 10 µM; actives 1.8% (n = 330,000); AID 2599, 2010;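 active = inhibition above about 50% at the single tested dose, limit read from the data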
SENP8 conf: SENP8 protease inhibitors, retest, confirmation, biochemical, luminescence, single concentration. AID 488912, 2010. actives 40% (n = 6,200). inhibition, % at 12.5 µM. shares compounds with SENP7 block. Recombinant SENP8, Z-RLRGG-aminoluciferin luminescence, 60 min;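 active = mean inhibition across replicates above about 50%, limit read from the data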
SENP6 conf: SENP6 protease inhibitors, confirmation, biochemical, luminescence, single concentration | shares compounds with SENP7 block | recombinant SENP6, Z-RLRGG-aminoluciferin luminescence | inhibition, % at 12.5 µM | actives 58% (n = 6,200)
SENP7 conf: SENP7 protease inhibitors, retest, confirmation, biochemical, luminescence, single concentration. recombinant SENP7, Z-RLRGG-aminoluciferin luminescence, 40 min. actives 69% (n = 6,200). inhibition, % at 12.5 µM. shares compounds with SENP7 block
Casp3 SENP sel: caspase-3 protease inhibitors, confirmation, selectivity assay for SENP inhibitor project, biochemical, single concentration | purified caspase-3, Z-DEVD-aminoluciferin luminescence, 60 min | actives 60% (n = 6,200) | inhibition, % at 12.5 µM | shares compounds with SENP7 block;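 active = mean inhibition above about 50%, limit read from the data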
Luc interf: interferes with luciferase luminescence in SENP counter-screen; shares compounds with SENP7 block; AID 488919; Pre-incubated SENP8/Z-RLRGG-aminoluciferin, luciferase luminescence interference; actives 39% (n = 6,200); inhibition, % at 12.5 µM;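 active = mean inhibition above about 50% when retested at one dose, limit read from the data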
Each line names hits and unclear results; the compound was inactive in the other large screens (follow-up assays come after a bar, where shown).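 The calls were made as follows, unless noted: active = mean inhibition above about 50% in the one-dose retest (limit read from the data); inactive = the rest.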

O=C(c1cc(Cl)ccc1O)N1CCN(S(=O)(=O)Cc2ccccc2)CC1	none
Cc1nc(Nc2ccccc2)sc1-c1ccccc1	SENP8 block-1 82, SENP7 block 90, SENP6 block 90 | SENP8 conf 94 | SENP6 conf 94 | SENP7 conf 100 | Casp3 SENP sel 71 | Luc interf inactive
COc1ccc(OC)c(-c2csc(NC(=O)C3=NN(c4ccccc4)C(=O)CC3)n2)c1	none
COC(=O)CCN(C(=O)c1cc(OC)c(OC)c(OC)c1)c1ccccn1	none
COc1ccc(NC(=O)Nc2ccc3c(c2)CCC3)cc1OC	none
COc1cccc(C(=O)OCC(=O)c2ccc(Br)s2)c1	SENP6 block 54.3 | SENP8 conf 53.1 | SENP6 conf inactive | SENP7 conf 78.4 | Casp3 SENP sel inactive | Luc interf inactive
Fc1cc(F)c2nc(N3CCCCC3)sc2c1	SENP8 block-1 61, SENP7 block 75 | SENP8 conf inactive | SENP6 conf 75 | SENP7 conf 95 | Casp3 SENP sel 72 | Luc interf inactive
Cn1ccc(C(=O)Nc2ccc3c(c2)OCCO3)n1	none
O=C(O/N=C1\CCCc2ccccc21)c1cccs1	SENP8 block-1 86, SENP7 block 91, SENP6 block 88 | SENP8 conf inactive | SENP6 conf 94 | SENP7 conf 101 | Casp3 SENP sel 90 | Luc interf inactive
COc1ccc(/C(N)=N/OC(=O)c2ccc3c(c2)OCO3)cc1OC	SENP8 block-1 75.4, SENP7 block 84.1, SENP6 block 82.9 | SENP8 conf inactive | SENP6 conf inactive | SENP7 conf inactive | Casp3 SENP sel inactive | Luc interf inactive
c1ccc(-c2cn3c4c(sc3n2)CCCC4)cc1	SENP8 block-1 96, SENP6 block 97 | SENP8 conf 90 | SENP6 conf 95 | SENP7 conf 103 | Casp3 SENP sel 95 | Luc interf inactive
N/C(=N\OC(=O)c1ccc(Cl)cc1Cl)c1ccncc1	SENP8 block-1 59, SENP7 block 62, SENP6 block 77 | SENP8 conf 62 | SENP6 conf 64 | SENP7 conf 84 | Casp3 SENP sel 73 | Luc interf 64
CCOC(=O)c1[nH]c(C)c(C(=O)OCC(=O)N(Cc2ccccc2)C(C)C)c1C	none
COc1ccc(-c2cc(=O)c3cc(O)ccc3o2)cc1	SENP8 block-1 53.2, SENP7 block 78.1, SENP6 block 68.9 | SENP8 conf inactive | SENP6 conf inactive | SENP7 conf 86.7 | Casp3 SENP sel 73.0 | Luc interf inactive
COc1cccc(NC(=O)CN(C)C(C)C(=O)NC(=O)NC2CCCCC2)c1 (configuration not stated)	none
O=C(NCC1CC1)c1ccc2c3n(nc2c1)-c1ccccc1CO3	SENP8 block-1 78, SENP7 block 68, SENP6 block 82 | SENP8 conf 83 | SENP6 conf 84 | SENP7 conf 98 | Casp3 SENP sel 92 | Luc interf 80
CCOc1ccc(S(=O)(=O)N2CCC(C(=O)Nc3ccccc3N3CCCC3)CC2)cc1	none (no result: SENP8 block-1, SENP7 block, SENP6 block)
Cc1cc(C)n(-c2ccc(C(=O)Oc3ccc4c(c3)OCO4)cc2)n1	SENP7 block 67.2 | SENP8 conf 61.5 | SENP6 conf 70.5 | SENP7 conf 91.1 | Casp3 SENP sel 67.3 | Luc interf 56.8
CCOC(=O)Cc1csc(NC(=O)CSc2ncnc3c2cnn3-c2ccc(OC)cc2)n1	SENP8 block-1 71, SENP7 block 52, SENP6 block 75 | SENP8 conf inactive | SENP6 conf 69 | SENP7 conf 59 | Casp3 SENP sel 84 | Luc interf inactive
Clc1ccc(OCc2nc(-c3ccncc3)no2)c(Cl)c1	SENP6 block 55 | SENP8 conf inactive | SENP6 conf inactive | SENP7 conf 65 | Casp3 SENP sel inactive | Luc interf inactive
COc1ccc(Cn2cc(CN3CC(N4CCN(C)CC4)CS3(=O)=O)nn2)cc1 (configuration not stated)	none (no result: SENP8 block-1, SENP7 block, SENP6 block)
O=C(Nc1ccccn1)c1csc2c1CCCC2	none
CCCCCCCCN1C(=O)[C@H](CC(=O)N2CCOCC2)C[C@@]2(C(=O)OC)CC(C)(C)CC=C12	none (no result: SENP8 block-1, SENP7 block, SENP6 block)
Cc1cc(O)c(/C=N/OCc2ccc(Cl)cc2Cl)c(=O)o1	none
O=c1cc(-c2ccc(O)c(O)c2)oc2cc(O)cc(O)c12	none
CN1CCN(c2ccc(-c3ccc4ccccc4n3)cc2)CC1	none (no result: SENP8 block-1, SENP7 block, SENP6 block)
O=C(Nc1ccccc1)c1ccc2c(c1)OCCO2	SENP8 block-1 77, SENP7 block 85, SENP6 block 93 | SENP8 conf inactive | SENP6 conf 77 | SENP7 conf 97 | Casp3 SENP sel 92 | Luc interf 84
Nc1ccc(S(=O)(=O)NN=Cc2ccccc2[N+](=O)[O-])cc1	none (no result: SENP8 block-1, SENP7 block, SENP6 block)
C[C@H](CO)N1C[C@H](C)[C@@H](CN(C)C(=O)Cc2ccccc2)OCCCC[C@H](C)Oc2ccc(NC(=O)NC3CCCCC3)cc2C1=O	none (no result: SENP8 block-1, SENP7 block, SENP6 block)
COc1ccc([C@H]2N[C@]3(CCCN(Cc4ccc(Br)cc4)C3=O)[C@H]3C(=O)N(C)C(=O)[C@@H]23)cc1	none (no result: SENP8 block-1, SENP7 block, SENP6 block)
Cc1ccc2nc(NC(=O)c3cccs3)sc2c1	SENP8 block-1 88.7, SENP7 block 98.2, SENP6 block 91.6 | SENP8 conf inactive | SENP6 conf 89.2 | SENP7 conf 92.1 | Casp3 SENP sel 74.5 | Luc interf inactive
Cc1cc2nc(-c3ccc(SCC(=O)Nc4ccc5c(c4)OCCO5)nc3)[nH]c2cc1C	none
